Experiments:
EcIMPDH/WT = EcIMPDH/WT (Escherichia coli, UniProt P0ADG7); assay: biochemical; format: biochemical
EcIMPDH/D243G = EcIMPDH/D243G (Escherichia coli, UniProt P0ADG7, D243G); assay: biochemical; format: biochemical
AbIMPDH = AbIMPDH (Acinetobacter baumannii, UniProt D0CF46); assay: biochemical; format: biochemical
[1] = tested on: E. coli strains containing WT and mutant IMPDH; assay: Growth of engineered E. coli strains with WT or mutant IMPDH; format: cell-based, Escherichia coli
Summary of the method: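 E. coli strains carrying WT or mutant IMPDH (guaB) were precultured overnight to saturation in M9 + 1 mM IPTG + 2 g/L glucose. They were diluted 100-fold into M9 salts with 300 mg/L thiamine, 1 mM IPTG and the carbon source; for coumarate, 1 g/L with or without 5 mg/L guanosine (~18 μM). Triplicate cultures were read at OD600 in a plate reader, growth rates were curve-fitted, and standard deviation was taken over three biological replicates.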

Sequence of EcIMPDH/D243G (P0ADG7 whole entry D243G): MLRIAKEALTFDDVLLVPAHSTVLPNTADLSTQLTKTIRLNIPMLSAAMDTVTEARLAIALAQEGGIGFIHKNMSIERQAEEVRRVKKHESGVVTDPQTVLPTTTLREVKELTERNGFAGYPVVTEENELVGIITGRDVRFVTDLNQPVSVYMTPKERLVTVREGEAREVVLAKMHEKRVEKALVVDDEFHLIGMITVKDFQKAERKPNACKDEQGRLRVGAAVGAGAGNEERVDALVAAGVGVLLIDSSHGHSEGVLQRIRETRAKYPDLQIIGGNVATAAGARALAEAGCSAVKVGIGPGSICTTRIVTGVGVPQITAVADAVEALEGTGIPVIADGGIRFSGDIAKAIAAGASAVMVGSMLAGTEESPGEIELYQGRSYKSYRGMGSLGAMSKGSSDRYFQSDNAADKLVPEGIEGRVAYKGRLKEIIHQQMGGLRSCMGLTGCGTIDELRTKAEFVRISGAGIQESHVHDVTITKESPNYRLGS
Sequence of EcIMPDH/WT (P0ADG7 whole entry): as the sequence (P0ADG7 whole entry D243G) above, with G243D counted along it

SMILES: NC(=O)c1ccc[n+]([C@@H]2O[C@H](COP(=O)([O-])OP(=O)(O)OC[C@H]3O[C@@H](n4cnc5c(N)ncnc54)[C@H](O)[C@@H]3O)[C@@H](O)[C@H]2O)c1 [NAD]
- Kii(NAD) (EcIMPDH/WT; EcIMPDH/WT, substrate inhibition by NAD, fixed 1.2 mM IMP): 4300 ± 530 µM
- Km (EcIMPDH/WT; read-out: Km(NAD), EcIMPDH/WT, fixed 1.2 mM IMP, 50 nM enzyme): 210 ± 20 µM
- Kii(NAD) (EcIMPDH/D243G; EcIMPDH/D243G, substrate inhibition by NAD, fixed 1.2 mM IMP): 3500 ± 690 µM
- Km (EcIMPDH/D243G; read-out: Km(NAD), EcIMPDH/D243G, fixed 1.2 mM IMP, 50 nM enzyme): 210 ± 40 µM
- Kii(NAD) (AbIMPDH; AbIMPDH, substrate inhibition by NAD, fixed 1.2 mM IMP): 10600 ± 1100 µM
- Km (AbIMPDH; read-out: Km(NAD), AbIMPDH, fixed 1.2 mM IMP, 50 nM enzyme): 208 ± 17 µM

SMILES: O=Cc1ccc(O)cc1 [4-hydroxybenzaldehyde]
- Ki (EcIMPDH/WT; Ki,app(4HB), EcIMPDH/WT, 20 nM enzyme, 12 μM IMP, 500 μM NAD+, pH 7.0): 320 ± 30 µM
- Inhibition mechanism with respect to IMP (EcIMPDH/WT; wild type EcIMPDH): uncompetitive inhibitor
- Inhibition mechanism with respect to NAD+ (EcIMPDH/WT; wild type EcIMPDH): noncompetitive (mixed) inhibitor
- Inhibition mechanism with respect to IMP (EcIMPDH/D243G; D243G EcIMPDH): uncompetitive inhibitor
- Inhibition mechanism with respect to NAD+ (EcIMPDH/D243G; D243G EcIMPDH): noncompetitive (mixed) inhibitor
- Ki (EcIMPDH/D243G; Ki,app(4HB), EcIMPDH/D243G, 20 nM enzyme, 12 μM IMP, 500 μM NAD+, pH 7.0): 1250 ± 50 µM
- Ki (AbIMPDH): 720 ± 30 µM

SMILES: Nc1nc2c(ncn2[C@@H]2O[C@H](CO)[C@@H](O)[C@H]2O)c(=O)[nH]1 [guanosine]
- Effect of added guanosine on inhibition by 4-hydroxybenzaldehyde ([1]; strain JME129 (wild-type guaB), growth with glucose (Figure S6)): relieved inhibition
- Effect of added guanosine on growth with coumarate ([1]; strain with wild-type IMPDH, 1 g/L coumarate, 5 mg/L guanosine): increased growth with coumarate

From article PMC6904512 (Molecular microbiology, 2019)
